Values after ≈ are worked out from the molar mass of the structure shown. Active and inactive are the calls of the source. No cut-off for these calls is given here.
Columns and labels:
Helicoverpa armigera [1] = test: Antifeedant activity against pre-starved third-instar larva of Helicoverpa armigera after 6 hr by choice feeding assay; format: functional
How it was run: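 H. armigera from lab culture on artificial diet, 27±1 °C, 16:8 LD. Single 2–10-h-old third instar, starved 4 h, in 9-cm Petri dish. Two preweighed diet cubes with compound (25–100 ppm) alternated with two control cubes. Consumption per cube measured after 6 h. 10 replicates per concentration. Deterrence index = (C − T)/(C + T) × 100.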

Helicoverpa armigera [2] = test: Antifeedant activity against pre-starved third-instar larva of Helicoverpa armigera assessed as decrease in feeding after 6 hr by choice feeding assay relative to control; format: functional, organism-based
How it was run: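 Diet choice test in 9-cm Petri dishes: two preweighed cubes of diet with compound (25-100 ppm) alternated with two control cubes. A single 2- to 10-h-old third instar, pre-starved 4 h, was placed centrally. Consumption of each cube was weighed after 6 h, with 10 replicates per concentration. Deterrence index = (C − T)/(C + T) × 100.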

Helicoverpa armigera [3] = test: Antifeedant activity against fourth-instar larva of Helicoverpa armigera assessed as relative growth rate ratio per unit weight per day at 5 ppm applied topically measured after 3 days (reference value: 0.8 +/- 0.03); format: functional
Helicoverpa armigera [4] = test: Antifeedant activity against neonate larva of Helicoverpa armigera assessed as growth inhibition after 7 days by dietary assay; format: functional, organism-based; settings: for EC95: Helicoverpa armigera, feed or water, 168 h
How it was run: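 Two 24-h-old neonates were placed per cup on 1 g fresh-weight treated artificial diet. Cups were held in a tray lined with moist filter paper at 27±2 °C under 16:8 LD. Growth was taken from larval weight after 7 d as % of control, with mortality recorded. Forty larvae were used per concentration. EC50 was obtained by regression analysis.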

Helicoverpa armigera [5] = test: Antifeedant activity against Helicoverpa armigera fed on compound-treated artificial diet assessed as growth inhibition at 50 to 100 ppm after 3 days relative to control; format: functional
Helicoverpa armigera [6] = test: Antifeedant activity against fourth-instar larva of Helicoverpa armigera fed on compound treated artificial diet assessed as relative growth rate ratio per unit weight per day at 50 ppm after 3 days (reference value: 0.8 +/- 0.03); format: functional
Helicoverpa armigera [7] = test: Antifeedant activity against third-instar larva of Helicoverpa armigera assessed as decrease in food consumption at 2 to 10 ug/larva applied topically measured after 7 days relative to control; format: functional, organism-based
How it was run: (§1)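 Larvae were dosed topically at 2-10 µg/larva in 0.5 µL acetone on the dorsal terga, with acetone-only controls. They were then fed untreated artificial diet, and diet consumption and weight gain were compared with controls over 7 d.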

Helicoverpa armigera [8] = test: Antifeedant activity against fourth-instar larva of Helicoverpa armigera fed on compound treated artificial diet assessed as relative consumption rate ratio per unit weight per day at 100 ppm after 3 days (reference value: 3.85 +/- 0.9); format: functional
Helicoverpa armigera [9] = test: Antifeedant activity against Helicoverpa armigera fed on compound-treated artificial diet assessed as inhibition of consumption at 100 ppm after 3 days relative to control; format: functional; settings: 72 h
Helicoverpa armigera [10] = test: Antifeedant activity against fourth-instar larva of Helicoverpa armigera assessed as relative consumption rate ratio per unit weight per day at 5 ppm applied topically measured after 3 days (reference value: 3.85 +/- 0.9); format: functional
Helicoverpa armigera [11] = test: Antifeedant activity against fourth-instar larva of Helicoverpa armigera assessed as efficiency of conversion of ingested food at 5 ppm applied topically measured after 3 days (reference value: 20.3 +/- 2.7%); format: functional, Instar larval stage
Helicoverpa armigera [12] = test: Antifeedant activity against fourth-instar larva of Helicoverpa armigera fed on compound treated artificial diet assessed as efficiency of conversion of ingested food at 100 ppm after 3 days (reference value: 20.3 +/- 2.7%); format: functional, Instar larval stage
Helicoverpa armigera [13] = test: Antifeedant activity against fourth-instar larva of Helicoverpa armigera assessed as relative growth rate ratio per unit weight per day at 10 ppm applied topically measured after 3 days (reference value: 0.8 +/- 0.03); format: functional
Helicoverpa armigera [14] = test: Antifeedant activity against third-instar larva of Helicoverpa armigera assessed as growth inhibition after 7 days by dietary assay; format: functional, organism-based
Helicoverpa armigera [15] = test: Antifeedant activity against fourth-instar larva of Helicoverpa armigera assessed as efficiency of conversion of ingested food at 10 ppm applied topically measured after 3 days (reference value: 20.3 +/- 2.7%); format: functional, Instar larval stage
Helicoverpa armigera [16] = test: Antifeedant activity against fourth-instar larva of Helicoverpa armigera fed on compound treated artificial diet assessed as relative growth rate ratio per unit weight per day at 100 ppm after 3 days (reference value: 0.8 +/- 0.03); format: functional
Helicoverpa armigera [17] = test: Antifeedant activity against fourth-instar larva of Helicoverpa armigera assessed as relative consumption rate ratio per unit weight per day at 10 ppm applied topically measured after 3 days (reference value: 3.85 +/- 0.9); format: functional
Helicoverpa armigera [18] = test: Antifeedant activity against third-instar larva of Helicoverpa armigera assessed as decrease in weight gain at 2 to 10 ug/larva applied topically measured after 7 days relative to control; format: functional, organism-based; how it was run: as §1
Helicoverpa armigera [19] = test: Antifeedant activity against fourth-instar larva of Helicoverpa armigera fed on compound treated artificial diet assessed as relative consumption rate ratio per unit weight per day at 50 ppm after 3 days (reference value: 3.85 +/- 0.9); format: functional
Helicoverpa armigera [20] = test: Antifeedant activity against fourth-instar larva of Helicoverpa armigera fed on compound treated artificial diet assessed as efficiency of conversion of ingested food at 50 ppm after 3 days (reference value: 20.3 +/- 2.7%); format: functional, Instar larval stage
Helicoverpa armigera [21] = test: Antifeedant activity against neonate larva of Helicoverpa armigera assessed as decrease in consumption of diet after 7 days by dietary assay; format: functional

| SMILES | Activity (Helicoverpa armigera [2]) | Ratio (Helicoverpa armigera [3]) | EC50 (Helicoverpa armigera [4]) [ppm] | EC95 (Helicoverpa armigera [4]) [µg/mL] | growth inhibition (GI) (Helicoverpa armigera [5]) [%] | Ratio (Helicoverpa armigera [6]) | Activity (Helicoverpa armigera [7]) | Ratio (Helicoverpa armigera [8]) | inhibition at 100 ppm (Helicoverpa armigera [9]) [%] | Ratio (Helicoverpa armigera [10]) | Activity (Helicoverpa armigera [11]) [%] | Activity (Helicoverpa armigera [12]) [%] | Ratio (Helicoverpa armigera [13]) | EC50 (Helicoverpa armigera [14]) [ppm] | Activity (Helicoverpa armigera [15]) [%] | Ratio (Helicoverpa armigera [16]) | Ratio (Helicoverpa armigera [17]) | Activity (Helicoverpa armigera [18]) | Ratio (Helicoverpa armigera [19]) | Activity (Helicoverpa armigera [20]) [%] | also measured |
| --- | --- | --- | --- | --- | --- | --- | --- | --- | --- | --- | --- | --- | --- | --- | --- | --- | --- | --- | --- | --- | --- |
| C=C1[C@@H]([C@@]2(C)[C@@H](OC(C)=O)CC(=O)O[C@](C)(COC(C)=O)[C@@H]2C(=O)OC)[C@@H](OC=O)[C@H](OC(=O)[C@H](O)[C@H](C)CC)[C@@]2(C)[C@H](c3ccoc3)CC(=O)[C@]12O [PRIEURIANIN] | Active | 0.83 | 18.8 | 169 (≈ 226 µM) | 60 | 0.41 | inactive | 1.63 | 57.7 | 3.74 | 22.1 | 19.8 | 0.82 | 92.2 | 21.6 | 0.32 | 3.79 | inactive | 2.04 | 20 | DI50 (Helicoverpa armigera [1]): 91.4 ppm |
| C=C1[C@@H]([C@@]2(C)[C@@H](OC(C)=O)CC(=O)O[C@](C)(COC(C)=O)[C@@H]2CC(=O)OC)[C@@H](OC=O)[C@H](OC(=O)[C@H](OC(C)=O)[C@H](C)CC)[C@]2(C)[C@@H](c3ccoc3)C[C@H]3O[C@]132 | Active | 0.85 | 2.6 | 30.8 (≈ 39 µM) | 60 | 0.35 | inactive | 1.08 | 72.8 | 3.74 | 22.1 | 19 | 0.8 | 45.7 | 21.3 | 0.2 | 3.78 | inactive | 1.74 | 20.1 | DI50 (Helicoverpa armigera [1]): 48.3 ppm; Activity (Helicoverpa armigera [21]): Dose-dependent effect; Activity (Helicoverpa armigera [21]; record 2): 50.2% |
| C=C1[C@@H]([C@@]2(C)[C@@H](OC(C)=O)CC(=O)O[C@](C)(COC(C)=O)[C@@H]2CC(=O)OC)[C@@H](OC=O)[C@H](OC(=O)[C@H](O)[C@H](C)CC)[C@]2(C)[C@@H](c3ccoc3)C[C@H]3O[C@]132 | Active | 0.88 | 3.2 | 30.6 (≈ 41 µM) | 60 | 0.36 | inactive | 1.06 | 69.1 | 3.48 | 25.2 | 26.4 | 0.87 | 55.7 | 25.9 | 0.28 | 3.36 | inactive | 1.38 | 26.2 | Activity (Helicoverpa armigera [21]): Dose-dependent effect; Activity (Helicoverpa armigera [21]; record 2): 50.2% |
| C/C=C(\C)C(=O)O[C@H]1C[C@@H](OC(C)=O)[C@@]2(C(=O)OC)CO[C@H]3[C@@H](O)[C@@](C)([C@]45O[C@@]4(C)[C@@H]4C[C@H]5O[C@@H]5OC=C[C@@]54O)[C@H]4[C@]1(CO[C@]4(O)C(=O)OC)[C@@H]32 [AZADIRACHTIN A] | – | – | 0.26 | 1.46 (≈ 2.03 µM) | ≤ 75 | – | – | – | ≤ 76 | – | – | – | – | 0.4 | – | – | – | – | – | – | – |

— ChEMBL document CHEMBL3046748, “Antifeedant effects of the limonoids from Entandrophragma candolei (Meliaceae) on the gram pod borer, Helicoverpa armigera (Lepidoptera: Noctuidae)” (J Agric Food Chem, 2003)
